Hits are enriched below; roughly 1.9% of the tested compounds scored in any of these assays.
M4 antag: antagonists of human muscarinic M4 receptor (CHRM4). P08173. CHO-hM4 cells, ACh EC80, Fluo-8 calcium fluorescence. inhibition, % at 3 µM. hit rate 0.73% among 360,000;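 active means inhibition above its plate's cutoff, the mean inhibition of sample wells plus 3 SD, cut at about 27% in these data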
Target sequence (P08173 whole entry, looked up): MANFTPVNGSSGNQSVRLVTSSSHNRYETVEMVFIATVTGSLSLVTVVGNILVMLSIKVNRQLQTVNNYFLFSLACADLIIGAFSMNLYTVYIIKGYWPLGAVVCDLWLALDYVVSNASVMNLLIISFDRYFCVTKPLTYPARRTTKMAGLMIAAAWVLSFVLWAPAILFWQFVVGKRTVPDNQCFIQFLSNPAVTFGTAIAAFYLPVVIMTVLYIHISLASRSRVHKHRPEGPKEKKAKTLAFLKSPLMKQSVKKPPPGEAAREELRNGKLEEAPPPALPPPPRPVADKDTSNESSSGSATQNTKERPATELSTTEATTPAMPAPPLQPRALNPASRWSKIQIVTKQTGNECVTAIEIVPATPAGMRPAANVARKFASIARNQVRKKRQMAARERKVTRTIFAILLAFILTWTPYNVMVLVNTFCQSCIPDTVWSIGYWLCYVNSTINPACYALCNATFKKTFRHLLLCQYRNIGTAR
CHRM5 antagonist: antagonists of human muscarinic M5 receptor (CHRM5); P08912; CHO-hM5 cells, Fluo-8 calcium fluorescence, ACh EC80; inhibition, % at 3 µM; hit rate 0.59% among 360,000; AID 624040;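 active means inhibition above a per-plate cutoff, the mean of that plate's test compounds plus 3 SD, cut at about 27% in these data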
CHRM5 PAM: potentiates acetylcholine response at human M5 receptor. hit rate 0.3% among 360,000. activation, % at 3 µM. CHO-K1 hM5, Fluo-8 calcium, ACh EC20 PAM; 0% = ACh EC20, 100% = ACh EC100. P08912. AID 624038;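 active means activation above the run cutoff, the mean activation of all test compounds plus 3 SD, cut at about 18% in these data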
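Assay system: CHO-K1 hM5 cells / Incubation: Fluo-8 loading 80 min at 37 °C plus 30 min room temperature / Technique: Fluo-8 calcium dye fluorescence, kinetic read / Repeats: single replicate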
M4 PAM: CHRM4 positive allosteric modulation | activation, % at 3 µM | AID 624126 | CHO-K1 hM4/Gqi5, Fluo-8 calcium fluorescence, ACh EC20; 0% = ACh EC20, 100% = maximal ACh | hit rate 0.4% among 360,000 | P08173;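 active means activation above its plate's cutoff, the mean activation of sample wells plus 3 SD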
M4 ag: agonists of human muscarinic M4 receptor (CHRM4) | P08173 | CHO-K1 hM4/Gqi5, Fluo-8 calcium fluorescence; vehicle 0%, full acetylcholine response 100% | activation, % at 3 µM | hit rate 0.14% among 360,000 | AID 624127;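 active means activation above the run mean over all test wells plus 3 SD, cut at about 32% in these data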;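 further: peak over basal fluorescence ratio per well then scaled between controls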
M5 ag: agonists of human muscarinic M5 receptor (CHRM5); hit rate 0.19% among 360,000; CHO-K1 hM5 cells, Fluo-8 calcium fluorescence; 0% DMSO wells, 100% maximal acetylcholine response; P08912; activation, % at 3 µM; AID 624037;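 active means activation above the run's mean over test compounds plus 3 SD, cut at about 23% in these data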;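 further: signal is peak over basal fluorescence ratio across the kinetic read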
Large screens that a line does not name were inactive; ! = not active in a repeat.

CC1(C)CCC/C(=C\c2ccccc2)C1=O	none
CCCCn1c(Cc2ccccc2)n[nH]c1=S	M4 antag 83, CHRM5 antagonist 39
CCC(C)[C@H](NC(=O)N1CC(=O)Nc2ccccc21)C(=O)N1CCC[C@@H]1C(=O)O (stereo partly drawn)	none
O=C(CSc1nc2ccccc2o1)Nc1ccc(N2CCOCC2)c(Cl)c1	CHRM5 antagonist 28
CCn1c(SCC(=O)N/N=C/c2ccccc2OCC(=O)O)nnc1-c1ccc(C)cc1	CHRM5 antagonist 37, CHRM5 PAM 26
CC(C)n1c(/N=C/c2ccccc2O)nc2ccccc21	CHRM5 PAM 20.7
CC(=O)c1ccc(N2CCN(C(=O)/C=C/c3ccc(S(=O)(=O)NCc4ccco4)cc3)CC2)cc1	M4 antag 37.5
CCOc1ccc(N(CC(=O)N2CCCCCC2)S(=O)(=O)c2ccc(F)cc2)cc1	none
CCn1c(=O)c(C(=O)NNC(=O)c2ccccc2F)c(O)c2ccccc21	none
COc1cc(/C=C2\SC(=S)N(Nc3ccccc3)C2=O)ccc1O	M4 antag 27, CHRM5 antagonist 29, M4 ag 45, M5 ag 29
O=C(O)C1CCCN1S(=O)(=O)c1ccccc1 (stereo not drawn)	CHRM5 PAM 26.0, M4 PAM 38.9
CCc1cc(C(=O)N2CCCc3ccccc32)sc1C	none
Cc1cc(C(=O)COc2cccnc2[N+](=O)[O-])c(C)n1Cc1cccs1	none
O=C(Nc1nc(-c2ccccc2)cs1)c1ccccc1NS(=O)(=O)c1ccc(F)cc1	M4 antag 31, CHRM5 antagonist 42
Cc1cc(C(=O)NC(C)CCC(C)C)c2ccccc2n1 (stereo not drawn)	none
Cc1cccc(C)c1-n1c(C)cc(/C=N\Nc2ccc([N+](=O)[O-])cn2)c1C	M4 antag 34.6
Cc1ccccc1C(=O)NC1CCN(CC(=O)Nc2ccccc2)CC1	none
CCN(CC)CCCNc1nc2cc(OC)c(OC)cc2c2nc(-c3cccnc3)nn12	none
O=S(=O)(/C=C/c1ccccc1)N1CCN(c2nc(-c3cccnc3)nc3ccccc23)CC1	none
NNC(=O)CNS(=O)(=O)c1ccc([N+](=O)[O-])cc1	none
CC(NCc1ccc2c(c1)OCO2)C(=O)N1CCc2ccccc21 (stereo not drawn)	M4 PAM 22.9
COc1cc(C(=O)Nc2ccc3c(c2)N(C(=O)CCN(C)C)c2ccccc2CC3)cc(OC)c1OC	M4 antag 30.4
CCN(CC)CCNC(=O)c1ccc(NC(=O)C2CCN(c3ncnc4sc(C)c(C)c34)CC2)cc1	M4 antag 58, M4 ag 80
COc1cc2sc(C)nc2c2sccc12	M4 PAM 18
COc1cccc(/C=N/NC(=O)C(=O)N2CCCCCC2)c1OC	none
Cc1ccc(S(=O)(=O)N(C)C)cc1NC(=O)C1CCCCN1S(=O)(=O)c1ccccc1 (stereo not drawn)	M4 PAM 23.5
CN(C)CCOC(c1ccccc1)c1ccccc1	M4 antag 32!, CHRM5 antagonist 35
COc1ccc(C(=O)C2CCCN(Cc3cn(C)nc3-c3ccccc3)C2)cc1F (stereo not drawn)	M4 antag 40, M4 ag 82
COc1cc(NC(=O)c2cc3nc(C)cc(C)n3n2)c(OC)cc1Cl	M4 PAM 28
COc1cc(OC)c(OC)cc1CN1CCC(O)CC1	none
CC(=O)Nc1ccc(NC(=O)C(C)OC(=O)CCSc2ccccc2Cl)cc1 (stereo not drawn)	none
CCCCCNC(=O)C(CCc1ccccc1)n1c(=O)c(-c2cc3ccccc3[nH]2)nc2ccccc21 (stereo not drawn)	none
CCOc1cc(/C=C2\SC(=S)N(Nc3ccccc3)C2=O)ccc1O	none
COc1cccc(NC(=O)NCc2c(-c3ccccc3)noc2C)c1	none
Cc1cc(C)nc(/N=C(\N)Nc2ccc(OCCC(C)C)cc2)n1	M4 antag 86, CHRM5 antagonist 76, M4 ag 105, M5 ag 64
CN(C)CCOC(c1ccccc1)c1ccccc1 (tested in a mixture with another compound)	M4 antag 37, CHRM5 antagonist 53
O=C(c1cnn2c(C(F)F)cc(C3CC3)nc12)N1CCCC1	M4 PAM 34
CCN(CC)C(=O)COc1ccc(N(C)S(=O)(=O)c2ccc(NC(C)=O)cc2)cc1	none
OC1(CC#CCN2CCCCC2)c2ccccc2-c2ccccc21	none
Cc1cc(C)n2nc(C(=O)N/N=C/c3cccc(Cl)c3)nc2n1	M4 PAM 32

Compound activity from PubChem.
